# Reference: ChEMBL document CHEMBL1124360, “Dihydropyrimidines: novel calcium antagonists with potent and long-lasting vasodilative and antihypertensive activity” (J Med Chem, 1989)
# Key:
# Canis familiaris [1] = assay: Effective dose that lowers vascular resistance by, 30% in dogs when administered intravenously; format: functional; settings: Canis lupus familiaris, iv
# How it was run: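 Mongrel dogs (7-15 kg, either sex) are anesthetized with thiopental 30 mg/kg iv or ip, then urethane 400 mg/kg plus α-chloralose 60 mg/kg iv, and ventilated. Left vertebral flow is measured by electromagnetic probe and femoral arterial pressure is recorded. Resistance is pressure divided by flow. Compounds in ethanol are given iv at 0.05 mL/kg in cumulative rising doses; the dose cutting resistance 30% is taken (N = 3).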
# [2] = molecular target: T1, Voltage-gated L-type calcium channel (Rattus norvegicus, UniProt P22002+Q02485+P27732); assay: Inhibition of [3H]- Nitrendipine binding to L-type calcium channels of rat cerebral cortex; format: tissue-based
# How it was run: (§1)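 Rat cerebral cortex is homogenized in ice-cold 50 mM Tris-HCl pH 7.7 and washed by repeated 40000g spins. Homogenate is incubated with 0.2 nM [³H]nitrendipine and drug for 1 h at 25 °C, then vacuum-filtered on glass-fiber filters and counted by liquid scintillation. Nonspecific binding is defined with 1 μM unlabeled nitrendipine.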
# Canis familiaris [3] = assay: (§2) Time to peak response on lowering of vascular resistance, in dogs when administered intravenously; format: ADME, organism-based, Canis lupus familiaris; settings: dog, in vivo, iv
# Canis familiaris [4] = assay: as §2; format: organism-based, Canis lupus familiaris; settings: dog, in vivo, iv
# Canis familiaris [5] = species on record: Canis familiaris; assay: Dose at which compound induce atrioventricular block in dogs; AV means atrioventricular; range is 1000-3000; format: functional, Canis lupus familiaris
# How it was run: (§3)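 Anesthetized open-chest dogs; atrium paced with square-wave pulses of 1.5-2.5 V, 2 ms, at 2.5 Hz. AV conduction time is the interval between atrial and ventricular electrograms. Compounds are dissolved in 100% DMSO and injected iv into the femoral vein at 0.05 mL/kg. Reported as the dose prolonging AVCT by 30% (mean ± SE, N = 4-5) or the dose inducing AV block.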
# Canis familiaris [6] = species on record: Canis familiaris; assay: Effective dose against atrioventricular conduction in dogs at which they prolong atrioventricular conduction time by 30%; format: functional; settings: Canis lupus familiaris; how it was run: as §3
# Canis familiaris [7] = species on record: Canis familiaris; assay: Dose at which compound induce atrioventricular block in dogs; range is 100-3000; format: functional, Canis lupus familiaris; how it was run: as §3
# [8] = molecular target: T1, Voltage-gated L-type calcium channel; assay: Inhibition of [3H]nitrendipine binding to L-type calcium channels of rat cerebral cortex; format: tissue-based; how it was run: as §1
# Canis familiaris [9] = species on record: Canis familiaris; assay: Dose at which compound induce atrioventricular block in dogs; range is 100-300; format: functional, Canis lupus familiaris; how it was run: as §3
Compound,ED30 (Canis familiaris [1]),also measured
CC1=C(C(=O)OC(C)C)C(c2ccccc2[N+](=O)[O-])N(C(=O)OCCN(Cc2ccccc2)Cc2ccc3ccccc3c2)C(N(C)C)=N1 (configuration not stated),> 100 µg/kg,–
CO/C(O)=C1/C(C)=NC(C)=C(C(=O)OCCN2CCN(C(c3ccccc3)c3ccccc3)CC2)C1c1cccc([N+](=O)[O-])c1 (configuration not stated),–,IC50 [2]: 8.68 nM
CCCCCCCOC(=O)C1=C(C)N=C(C)N(C(=O)OCC)C1c1ccccc1[N+](=O)[O-] (configuration not stated),23 µg/kg,–
COC(=O)C1=C(C)NC(C)=C(C(=O)OC)C1c1ccccc1[N+](=O)[O-] [NIFEDIPINE],0.5 µg/kg,Tp (Canis familiaris [3]): 0.7 min
CCOC(=O)C1=C(C)N=C(C)N(C(=O)OCCN(C)Cc2ccccc2)C1c1ccccc1[N+](=O)[O-] (configuration not stated),0.75 µg/kg,–
CC1=NC(C)=C(C(=O)OC(C)C)C(c2ccccc2[N+](=O)[O-])N1C(=O)OCCN(CCc1ccccc1)Cc1ccccc1 (configuration not stated),1.2 µg/kg,Tp (Canis familiaris [4]): 2.7 min
CCOC(=O)C1=C(C)N=C(C)N(C(=O)OCC)C1c1ccccc1[N+](=O)[O-] (configuration not stated),3 µg/kg,–
CC1=C(C(=O)OC(C)C)C(c2ccccc2[N+](=O)[O-])N(C(=O)OCCN(Cc2ccccc2)Cc2ccccc2)C(C(F)(F)F)=N1 (configuration not stated),6.8 µg/kg,–
CCOC(=O)N1C(C(F)(F)F)=NC(C)=C(C(=O)OC(C)C)C1c1ccccc1[N+](=O)[O-] (configuration not stated),8.3 µg/kg,–
CCOC(=O)C1=C(COCCN(Cc2ccccc2)Cc2ccc(Cl)c(Cl)c2)N=C(C)N(C(=O)OC)C1c1ccccc1[N+](=O)[O-].Cl (configuration not stated),> 100 µg/kg,–
CCOC(=O)C1=C(C)N=C(C)N(C(=O)OCC)C1c1ccccc1Cl (configuration not stated),5 µg/kg,–
CC1=C(C(=O)OC(C)C)C(c2ccccc2[N+](=O)[O-])N(C(=O)OCCN(Cc2ccccc2)Cc2ccc3ccccc3c2)C(C(C)C)=N1 (configuration not stated),> 100 µg/kg,–
CCCCCCCOC(=O)N1C(=O)NC(C)=C(C(=O)OCC2CC2)C1c1ccccc1[N+](=O)[O-] (configuration not stated),2.3 µg/kg,Tp (Canis familiaris [4]): 1.9 min
CC1=NC(C)=C(C(=O)OCC2CC2)C(c2ccccc2[N+](=O)[O-])N1C(=O)OCCN(C)Cc1ccccc1 (configuration not stated),0.5 µg/kg,–
CCOC(=O)C1=C(C)N=C(C)N(C(=O)OCC)C1c1ccccc1Br (configuration not stated),5 µg/kg,–
CCOC(=O)C1=C(C)N=C(C)N(C(=O)OCC)C1c1cccc([N+](=O)[O-])c1 (configuration not stated),10 µg/kg,–
CCCCCCCOC(=O)N1C(=O)NC(C)=C(C(=O)OCC2CC2)C1c1cccc([N+](=O)[O-])c1 (configuration not stated),3 µg/kg,–
CCC1=NC(C)=C(C(=O)OC(C)C)C(c2ccccc2[N+](=O)[O-])N1C(=O)OCCN(Cc1ccccc1)Cc1ccc2ccccc2c1 (configuration not stated),27 µg/kg,–
CCOC(=O)C1=C(C)NC(=O)N(C(=O)OCCN(C)Cc2ccccc2)C1c1cccc(Cl)c1 (configuration not stated),43 µg/kg,–
CC1=NC(C)=C(C(=O)OC(C)C)C(c2ccccc2[N+](=O)[O-])N1C(=O)OCCN(Cc1ccccc1)Cc1ccc(Cl)c(Cl)c1 (configuration not stated),2.1 µg/kg,AV block (Canis familiaris [5]): 1000 µg/kg; ED30 (Canis familiaris [6]): 596 µg/kg; Tp (Canis familiaris [3]): 10.8 min; IC50 [2]: 2.05 nM
CCOC(=O)N1C(C)=NC(C)=C(C(=O)OCCN(C)Cc2ccccc2)C1c1ccccc1[N+](=O)[O-] (configuration not stated),13 µg/kg,–
CCOC(=O)C1=C(C)NC(=O)N(C(=O)OCC(c2ccccc2)c2ccccc2)C1c1cccc([N+](=O)[O-])c1 (configuration not stated),10.6 µg/kg,–

Compound,ED30 (Canis familiaris [1]),also measured
CCC1N=C(C)/C(=C(/O)OC(C)C)C(c2ccccc2[N+](=O)[O-])N1C(=O)OCN(Cc1ccccc1)Cc1ccc2ccccc2c1 (configuration not stated),13.5 µg/kg,Tp (Canis familiaris [4]): 7.2 min
CC1=C(C(=O)OC(C)C)C(c2ccccc2[N+](=O)[O-])N(C(=O)OCCN(Cc2ccccc2)Cc2ccc3ccccc3c2)C(=O)N1 (configuration not stated),10 µg/kg,Tp (Canis familiaris [4]): 7.8 min
CCCCCCCOC(=O)N1C(C)=NC(C)=C(C(=O)OCC2CC2)C1c1ccccc1[N+](=O)[O-] (configuration not stated),5.6 µg/kg,–
CC1=NC(C)=C(C(=O)OCC2CC2)C(c2ccccc2[N+](=O)[O-])N1C(=O)OCCN(C/C=C/c1ccccc1)Cc1ccccc1 (configuration not stated),3.9 µg/kg,Tp (Canis familiaris [4]): 5.6 min
CCC1N=C(C)/C(=C(/O)OC(C)C)C(c2ccccc2[N+](=O)[O-])N1C(=O)OCN(Cc1ccccc1)Cc1ccc(Cl)c(Cl)c1 (configuration not stated),19.5 µg/kg,Tp (Canis familiaris [4]): 5.5 min
CCOC(=O)C1=C(C)NC(C)=C(C(=O)OC)C1c1cccc([N+](=O)[O-])c1 (configuration not stated) [NITRENDIPINE],1.2 µg/kg,Tp (Canis familiaris [4]): 1 min
COC(=O)C1=C(C)NC(C)=C(C(=O)OCCN(C)Cc2ccccc2)C1c1cccc([N+](=O)[O-])c1 (configuration not stated) [NICARDIPINE],3 µg/kg,AV block (Canis familiaris [7]): 100 µg/kg; IC50 [8]: 2.66 nM; ED30 (Canis familiaris [6]): 175 µg/kg; Tp (Canis familiaris [3]): 1.2 min
COC(=O)C1=C(C#N)NC(C)=C(C(=O)OC(C)C)C1c1cccc([N+](=O)[O-])c1 (configuration not stated) [NILVADIPINE],–,IC50 [8]: 1.04 nM; ED30 (Canis familiaris [6]): 34 µg/kg; AV block (Canis familiaris [9]): 100 µg/kg
CC1=C(C(=O)OC(C)C)C(c2ccccc2[N+](=O)[O-])N(C(=O)OCCN(Cc2ccccc2)Cc2ccc3ccccc3c2)C=N1 (configuration not stated),> 100 µg/kg,–
CSC1=NC(C)=C(C(=O)OC(C)C)C(c2ccccc2[N+](=O)[O-])N1C(=O)OCCN(Cc1ccccc1)Cc1ccc2ccccc2c1 (configuration not stated),> 100 µg/kg,–
CC1=C(C(=O)OCC2CC2)C(c2cccc([N+](=O)[O-])c2)N(C(=O)OCCN(C)Cc2ccccc2)C(=O)N1 (configuration not stated),13 µg/kg,–
CC1=NC(C)=C(C(=O)OC(C)C)C(c2ccccc2[N+](=O)[O-])N1C(=O)OCCN(Cc1ccccc1)Cc1ccccc1 (configuration not stated),2.8 µg/kg,Tp (Canis familiaris [4]): 2.6 min
CCOC(=O)N1C(CC)=NC(C)=C(C(=O)OC(C)C)C1c1ccccc1[N+](=O)[O-] (configuration not stated),8 µg/kg,–
CC1=NC(C)=C(C(=O)OCC2CC2)C(c2ccccc2[N+](=O)[O-])N1C(=O)OCCN(CCCc1ccccc1)Cc1ccccc1 (configuration not stated),4.3 µg/kg,AV block (Canis familiaris [5]): 1000 µg/kg; ED30 (Canis familiaris [6]): 843 µg/kg; Tp (Canis familiaris [4]): 4.8 min
CCCCCCCOC(=O)N1C(C)=NC(C)=C(C(=O)OCC)C1c1ccccc1[N+](=O)[O-] (configuration not stated),3.2 µg/kg,–
CCCCCCCOC(=O)C1=C(C)N=C(C)N(C(=O)OCCCCCCC)C1c1ccccc1[N+](=O)[O-] (configuration not stated),180 µg/kg,–
CCCCOC(=O)C1=C(C)N=C(C)N(C(=O)OCCN(Cc2ccccc2)Cc2ccccc2)C1c1ccccc1[N+](=O)[O-] (configuration not stated),6.8 µg/kg,Tp (Canis familiaris [4]): 4.7 min
CCOC(=O)C1=C(Cl)N=C(C)N(C(=O)OCCN(Cc2ccccc2)Cc2ccc3ccccc3c2)C1c1ccccc1[N+](=O)[O-] (configuration not stated),10 µg/kg,Tp (Canis familiaris [4]): 5.2 min
CCCCCCCOC(=O)C1=C(C)N=C(C)N(C(=O)OCCN(Cc2ccccc2)Cc2ccccc2)C1c1ccccc1[N+](=O)[O-] (configuration not stated),> 30 µg/kg,–
CC1=NC(C)=C(C(=O)OC(C)C)C(c2ccccc2[N+](=O)[O-])N1C(=O)OCCN(Cc1ccccc1)Cc1ccc2ccccc2c1 (configuration not stated),1.8 µg/kg,AV block (Canis familiaris [5]): 1000 µg/kg; ED30 (Canis familiaris [6]): 762 µg/kg; Tp (Canis familiaris [3]): 7.9 min; IC50 [2]: 7.08 nM
CC1=NC(C)=C(C(=O)OC(C)C)C(c2ccccc2[N+](=O)[O-])N1C(=O)OCCN(Cc1ccccc1)c1ccccc1 (configuration not stated),0.74 µg/kg,Tp (Canis familiaris [4]): 1.9 min
